Compound activity from PubChem.
HTR2A ag – mouse HTR2A agonism via beta-arrestin recruitment | 360,000 tested, 0.66% active | P35363 | activation, % at 7.6 µM | CHO-K1 mHTR2A beta-arrestin complementation, luminescence; percent of 30 µM serotonin response;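 active = activation above a run cutoff, the mean activation of all tested compounds plus 3 SD, cut at about 14% in these data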
MC4R antag cAMP – human MC4R antagonism in cAMP assay | MC4R-expressing cells, MTII-stimulated cAMP, LANCE TR-FRET | 360,000 tested, 0.48% active | P32245 | inhibition, % at 6.5 µM;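 active = inhibition above its plate's cutoff, the mean of tested wells on that plate plus 3 SD, cut at about 29% in these data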
Target sequence (P32245 whole entry, looked up): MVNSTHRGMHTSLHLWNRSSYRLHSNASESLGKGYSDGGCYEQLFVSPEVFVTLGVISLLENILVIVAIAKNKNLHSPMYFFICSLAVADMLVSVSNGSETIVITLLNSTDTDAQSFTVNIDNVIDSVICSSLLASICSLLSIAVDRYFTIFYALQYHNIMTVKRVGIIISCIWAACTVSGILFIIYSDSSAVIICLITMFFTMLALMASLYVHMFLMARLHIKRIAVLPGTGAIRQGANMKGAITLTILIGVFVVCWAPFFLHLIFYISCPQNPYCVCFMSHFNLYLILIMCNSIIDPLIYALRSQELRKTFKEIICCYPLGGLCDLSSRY
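Material – human MC4R-expressing U2OS cells · Repeats – no replicates · Detection – TR-FRET with Eu-cAMP and labeled anti-cAMP, 671 nm · Times – compound 30 min, challenge 1 h, detection 1 h · Compound – single nominal compound dose of 6.5 µM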
TAAR1 agonist – human TAAR1 agonism; Q96RJ0; CHO RD-HGA16 TAAR1, Fluo-8 calcium fluorescence; vehicle wells 0%, saturating PEA agonist 100%; activation, % at 3 µM; 360,000 tested, 0.99% active; AID 624467;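 active = activation above the mean activation of all test compounds in the run plus 3 SD, cut at about 38% in these data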
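Repeats: no replicates (n 1) | Material: CHO-derived RD-HGA16 cells with stable Gα16 and human TAAR1 | Technique: Kinetic Fluo-8 calcium fluorescence | Schedule: 17-24 h seeding, 75 min 37 °C dye, 30 min RT | Evaluation: % activation from peak over basal fluorescence ratio, DMSO-to-PEA scaled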
Beta2AR agonist – activates human beta-2 adrenergic receptor causing internalization; response, % (no concentration beside the values); 340,000 tested, 0.43% active; P07550; Am2.2-beta2AR cells, FAP receptor internalization, flow cytometry;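 active = response above a set limit, near 3 SD of response in nonfluorescent compounds, cut at about 42% in these data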
MC4R ag barr – human MC4R agonism via beta-arrestin | U2OS MC4R beta-arrestin complementation, luminescence; percent of melanotan II response, DMSO zero | activation, % at 8.9 µM | 360,000 tested, 0.98% active | AID 540308;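 active = activation above a per-plate cutoff, the mean activation of sample wells on that plate plus 3 SD, cut at about 8% in these data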
TAAR1 antagonist – antagonists of human TAAR1. Q96RJ0. CHO RD-HGA16 TAAR1, Fluo-8 calcium fluorescence, antagonist. inhibition, % at 3 µM. 360,000 tested, 1.5% active;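 active = inhibition above a per-plate cutoff, the mean inhibition of test compounds on that plate plus 3 SD, cut at about 49% in these data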
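System: RD-HGA16 CHO cells with stable hTAAR1 and Gα16 | Probe or stimulus: EC80 β-phenethylamine stimulus | Dosing: 3 µM, single point | Times: Dye loading 75 min at 37 °C, then 30 min room temperature | Measured by: Fluo-8 calcium-sensitive fluorescence | Read-out basis: % inhibition of agonist calcium response | Replicates: n of 1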
TAAR1 ag conf – human TAAR1 agonism, confirmed. 2,400 tested, 82% active. shares compounds with TAAR1 agonist. activation, % at 3 µM. CHO RD-HGA16 TAAR1, Fluo-8 calcium fluorescence; scaled: DMSO 0%, maximal phenethylamine 100%;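 active = activation above a cutoff set at the run's mean compound activation plus 3 SD, cut at about 39% in these data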
Ga16 ag counter – counter-screen for TAAR1 agonists: nonselective agonists in parental cells | shares compounds with TAAR1 agonist | CHO-Ga16 parental, Fluo-8 calcium fluorescence; normalized to maximal ATP response, DMSO zero | activation, % at 3 µM | 2,400 tested, 50% active;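 active = activation above the run cutoff, the mean activation over all tested wells plus 3 SD, cut at about 12% in these data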
TAAR1 desensitize – human TAAR1 agonist that also desensitizes the receptor; shares compounds with TAAR1 agonist; CHO RD-HGA16 hTAAR1, Fluo-8 calcium, beta-PEA response inhibition; inhibition, % at 3 µM; 2,400 tested, 46% active;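 active = inhibition above the run cutoff, the mean inhibition of all test compounds plus 3 SD, cut at about 49% in these data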;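 note: beta-PEA stimulus applied at its EC80; loss of beta-PEA calcium signal after compound pretreatment read as receptor desensitization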
Ga16 antag count – counter-screen for TAAR1 agonists: nonselective Ga16 antagonists; shares compounds with TAAR1 agonist; inhibition, % at 3 µM; CHO-Ga16 ATP-induced calcium, Fluo-8 fluorescence; 2,400 tested, 39% active;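 active = inhibition above the plate's mean compound inhibition plus 3 SD, computed per plate, cut at about 22% in these data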
Numbers stand for hits; – = inactive; · = no result shown; ! = not active in a repeat. Compounds with a hit are over-represented: about 4.3% of the library has one in this group of screens.

SMILES | HTR2A ag | MC4R antag cAMP | TAAR1 agonist | Beta2AR agonist | MC4R ag barr | TAAR1 antagonist | TAAR1 ag conf | Ga16 ag counter | TAAR1 desensitize | Ga16 antag count
Cc1ccc(NS(=O)(=O)c2ccc(C(=O)NCc3ccccn3)cc2)cc1 | – | – | 96 | – | – | – | 110 | 60 | 54 | 31
O=C(Cc1n[nH]c(=O)[nH]c1=O)N/N=C/c1cccc(O)c1 | – | – | 60 | – | – | – | 60 | – | – | –
COC(=O)C1=C(C)N(Cc2ccccc2C(F)(F)F)C(=NCc2ccccc2C(F)(F)F)NC1c1ccc(C(F)(F)F)cc1 (configuration not stated) | · | · | – | · | · | – | · | · | · | ·
Cc1ccc(C)c(N2CCN(S(=O)(=O)c3ccc4[nH]c(=O)c(=O)[nH]c4c3)CC2)c1 | – | – | – | – | – | – | · | · | · | ·
COc1ccc(Cc2c(-c3ccc(C)cc3)nc3cc(C)c(Br)c(C)n23)c(C)c1 | – | · | – | · | · | – | · | · | · | ·
O=C1/C(=C/c2ccc(N3CCCC3)cc2)NC(=S)N1C1CC1 | – | – | 177 | – | – | 99 | 58 | 61 | 71 | 71
C[C@@H]1ON(C)[C@H]2C[C@H]3c4[nH]c5c(-c6ccc(C(F)(F)F)cc6)cccc5c4CCN3C(=O)[C@@H]12 | · | · | – | · | · | – | · | · | · | ·
Nc1sc2c(c1C(=O)NCCc1ccccc1)CCC2 | – | – | 54 | – | – | – | 81 | – | 61 | –
COc1ccccc1NC(=O)N(C)C[C@H]1OCc2cnnn2CCCC(=O)N([C@H](C)CO)C[C@@H]1C | – | – | – | · | – | – | · | · | · | ·
CC(C)c1cc(C(=O)NCCc2cccs2)c(N)s1 | – | · | · | · | · | · | · | – | · | –
CN(C[C@H](Cc1ccccc1)N(C[C@H](Cc1cccc2ccccc12)N(CCc1ccccc1)N=O)N=O)N=O | – | – | 69! | – | – | – | 46 | – | – | –
CC1C(=O)N(Cc2ccc(F)cc2)c2ccccc2N1C(=O)c1c(F)cccc1F (configuration not stated) | – | – | – | – | – | – | · | · | · | ·
Cc1ccnc(N/C=C(\C#N)c2nc(-c3cccc(Br)c3)cs2)c1 | – | – | 124 | – | – | 68 | 77 | 86 | 68 | 63
CCOc1cc(NC(=O)c2ccco2)c(OCC)cc1NC(=O)c1ccco1 | – | – | – | – | – | – | · | · | · | ·
O=C(NCCc1ccccc1)C(=O)NCC1OCCCN1S(=O)(=O)c1cccs1 (configuration not stated) | – | – | 68 | – | – | – | 97 | 16 | 74 | –
C[C@@H]1CNC(=O)c2c(C(=O)N3CCN(c4ccccc4)CC3)ncn21 | · | · | – | · | · | – | · | · | · | ·
CC1CCN(S(=O)(=O)N2CCC(C(=O)NC(C)c3ccccc3)CC2)CC1 (configuration not stated) | – | – | – | · | – | – | · | · | · | ·
COc1ccc(NC(=O)c2ccc(C(=O)c3ccccc3)o2)cc1 | – | – | 67 | – | – | 57 | – | – | – | –
O=C(CCSc1nnc(-c2ccncc2)o1)Nc1ccc(Cl)cc1 | – | – | 40 | – | – | – | 40 | – | – | –
